# Only some compounds are listed: those with a hit (about 4.7% of all), similar ones and a draw of the others.
# SKN-1 block = blocks SKN-1 activity in C. elegans; C. elegans VP596 Pgst-4::GFP/RFP ratio, acrylamide-induced, 24 h; inhibition, % at 21.8 µM; 0.49% of 360,000 active;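 active = interference check ratio from 0.5 to 1.5 plus GFP to RFP signal ratio inhibition reaching or exceeding a fixed threshold, cut at about 30% in these data, passing the limit was not always enough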
# MT1-MMP act inh = blocks activation of human MT1-MMP | P50281 | HT1080 RFP-PRO-GFP cells, GFP/RFP ratio fluorescence, overnight; percent of plate control window, DMSO zero | GFP/RFP ratio change, % at 20 µM | 0.061% of 360,000 active;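 active = GFP/RFP ratio change of at least 30% with cell ATP level not reduced by more than half and red fluorescence within 50% of control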
#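 Assay system: RFP-PRO-GFP reporter HT1080 cells; read-out basis: GFP/RFP fluorescence ratio; benchmarks: DMSO wells and RFP-L50D-GFP cells; doses: 20 µM single dose, 1% DMSO; schedule: overnight cell settling, then overnight compound exposure, 37 °C, 5% CO2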
# NR3A LBD binder = modulates the human NR3A ligand-binding domain; NR3A LBD differential scanning fluorimetry, Tm shift; 0% = protein alone, 100% = glycine-bound protein; Tm shift relative to glycine control, % at 25 µM; 2.5% of 340,000 active; AID 1259313;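 active = melting temperature shift of at least 10% of the positive control shift, at one fixed dose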
# ADAM17 inh = inhibits human ADAM17; P78536; recombinant ADAM17, EDANS/DABCYL FRET peptide cleavage; inhibition, % at 6.95 µM; 0.83% of 370,000 active; AID 720648;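 active = inhibition above the mean of compounds lying between control limits plus 3 SD, set per campaign, cut at about 8.5% in these data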;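 note: 0% = DMSO-only wells as the low control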
# ADAM10 inh = ADAM10 inhibition, QFRET primary screen; 0.62% of 370,000 active; AID 720582; recombinant ADAM10, EDANS/DABCYL FRET peptide cleavage, 3 h; O14672; inhibition, % at 7 µM;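 active = inhibition above a per-campaign cutoff equal to the mean of compounds falling between control-based bounds plus 3 SD, cut at about 20% in these data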;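 note: 0% = DMSO wells while the 100% control is not disclosed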
# Target sequence (O14672 214-748 limits assumed): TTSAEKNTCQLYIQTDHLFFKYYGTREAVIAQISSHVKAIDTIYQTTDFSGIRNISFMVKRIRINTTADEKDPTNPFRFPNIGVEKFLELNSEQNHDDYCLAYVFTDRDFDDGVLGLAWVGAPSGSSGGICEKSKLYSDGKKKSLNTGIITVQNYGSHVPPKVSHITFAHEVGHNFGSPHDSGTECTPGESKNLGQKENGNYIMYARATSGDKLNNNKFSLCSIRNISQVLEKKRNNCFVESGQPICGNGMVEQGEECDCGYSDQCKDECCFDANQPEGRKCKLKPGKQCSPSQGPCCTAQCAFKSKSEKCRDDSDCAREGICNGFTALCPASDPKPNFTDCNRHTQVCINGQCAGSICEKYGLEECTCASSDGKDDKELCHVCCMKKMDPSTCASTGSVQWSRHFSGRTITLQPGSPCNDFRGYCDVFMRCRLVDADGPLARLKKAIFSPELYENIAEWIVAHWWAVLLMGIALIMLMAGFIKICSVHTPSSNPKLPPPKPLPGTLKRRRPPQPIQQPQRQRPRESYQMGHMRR
# MPTP inh = permeability transition pore inhibition; isolated mouse mitochondria, Ca2+ swelling absorbance, 30 min; inhibition, % at 10 µM; 1.4% of 360,000 active;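 active = inhibition of 50% or more, scaled per plate between neutral and stimulator controls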;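 note: 0% = DMSO wells given calcium and 100% = 1 mM EGTA wells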
# MPTP counter = membrane potential counter-screen of mitochondrial pore inhibitors | shares compounds with MPTP inh | isolated mitochondria, Rhodamine 123 fluorescence | inhibition, % at 10 µM | 78% of 5,000 active; in the data active = inhibition above about 22%;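 note: 0% = DMSO vehicle and 100% = positive control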
# MPTP abs DR = MPTP inhibition, dose response swelling confirmation. AID 651561. shares compounds with MPTP inh. IC50, µM. isolated mitochondria swelling, absorbance. 58% of 780 active; in the data active = IC50 below about 20 µM
# MPTP cs DR = counter-screen for mitochondrial permeability transition pore inhibitors, dose response. shares compounds with MPTP inh. isolated mitochondria counterscreen, fluorescence read-out. IC50, µM. 49% of 780 active. AID 651564; in the data active = IC50 below about 80 µM
# Numbers without * were called inactive; i = inactive; nt = no result shown.
SMILES,SKN-1 block,MT1-MMP act inh,NR3A LBD binder,ADAM17 inh,ADAM10 inh,MPTP inh,MPTP counter,others
O=C(Nc1ccc(Br)cc1)Nc1ccccc1Cl,22.9,-2.0,21.0*,2.6,-0.9,78.5*,103.2*,
C[C@H]1CCCCO[C@H](CN(C)C(=O)C2CCCCC2)[C@@H](C)CN([C@@H](C)CO)C(=O)c2cc(NC(=O)NC3CCCCC3)ccc2O1,-4.4,5.1,nt,1.6,-13.1,0.1,nt,
O=C(Nc1ccccc1)Nc1ccc(Cl)nc1Cl,3.3,-2.7,-0.1,-0.5,0.7,73.2*,88.4*,
COc1ccc(NC(=O)COc2ccc(N(C)S(=O)(=O)c3ccc(Cl)cc3)cc2)cc1OC,-1.5,3.5,-6.2,1.4,8.9,76.4*,90.0*,
CCC(=O)Nc1c(C)cc(C)cc1Cl,-12.6,-0.8,2.9,-3.5,3.1,0.7,nt,
COc1ccc(NC(=O)CN2C(=O)NC(c3ccccc3)(c3ccccc3)C2=O)cc1,2.0,-2.3,0.8,4.0,10.2,1.1,nt,
CC(Oc1ccc(Cl)cc1Cl)C(=O)Nc1ccc2oc(-c3ccncc3)nc2c1 (configuration not stated),-0.2,-5.1,-1.7,-1.8,-29.9,74.1*,82.8*,
CC(=O)c1ccc(NC(=S)NCCc2cccc(Cl)c2)cc1,1.1,4.5,25.7*,1.8,7.3,86.5*,95.4*,
CC(C)NC(=O)c1onc(CSc2ccccc2)c1C(=O)O,9.4,0.0,-2.1,-2.0,4.1,-0.7,nt,
Cc1ccc(NC(=O)Nc2ccc(Cl)cc2)c(Br)c1,2.2,-2.9,35.1*,1.0,0.7,101.5*,92.3*,
CC(NC(=O)/C(C#N)=C1\N=C(NC(=O)c2ccco2)c2ccccc21)c1ccccc1 (configuration not stated),2.8,-33.7,-6.8,0.1,9.9,3.7,nt,
COC(=O)c1cc(NC(=O)Nc2ccccc2)ccc1Cl,0.7,0.7,39.4*,5.3,6.1,75.9*,83.3*,
CC1(c2nc3ccccc3[nH]2)c2ccccc2C(=O)N1C1CC1 (configuration not stated),7.4,2.6,nt,-0.6,-1.1,-1.5,nt,
O=C(NN1C(=O)c2cc(Br)ccc2NC1c1cc(Br)cc(Br)c1O)c1ccncc1 (configuration not stated),-6.4,1.8,-0.3,-0.5,-1.2,88.5*,51.6*,
COCCCN1C(=O)c2ccc(C(=O)OCC(=O)N(C)c3ccccc3)cc2C1=O,5.6,-1.8,0.9,-0.8,3.7,-1.3,nt,
COc1cccc2[nH]c(C(=O)NC(C)c3ccccc3)cc12 (configuration not stated),11.6,-3.4,0.5,-43.3,-114.0,-0.6,nt,
O=C(Nc1ccc2ccccc2c1)c1ccccc1O,1.1,-12.3,20.1*,-8.8,-23.9,98.2*,92.2*,
O=c1ccc2cc(S(=O)(=O)N3CCN(c4ccccc4)CC3)ccc2[nH]1,17.3,2.3,-1.4,-2.4,-13.8,0.9,nt,
CCOC(=O)CSc1ncc(-c2ccccc2)cn1,1.0,5.6,-1.9,-2.3,-15.3,1.1,nt,
Cc1cccc(NC(=O)CSc2cc(C)c(C#N)c3nc4ccccc4n23)c1,7.3,-12.3,12.7*,-15.9,-33.8,85.4*,57.5*,
CN(CC(=O)O/N=C(\N)c1ccc([N+](=O)[O-])cc1)S(=O)(=O)c1ccccc1,10.1,0.6,0.7,0.3,-0.9,-2.6,nt,
Cc1cccc(Nc2nc(N)c([N+](=O)[O-])c(N3CCC(C)CC3)n2)c1,3.5,-1.3,-3.7,6.2,13.6,34.1,nt,
CSc1ccccc1-c1ccc2nccn2c1,1.9,-2.5,nt,-5.4,-13.5,0.1,nt,
